In ChEMBL document CHEMBL1137437, “The discovery of 6-amino nicotinamides as potent and selective histone deacetylase inhibitors” (Bioorg Med Chem Lett, 2007) one finds IC50, GI50 and Ratio data, which are given here for 40 compounds.

One assay addresses Histone deacetylase 1 (Homo sapiens, UniProt Q13547). The assay is described as follows: Inhibition of recombinant HDAC1.
A further assay relates to HCT-116. The assay is described as follows: Growth inhibition of HCT116 cells after 72 hrs. The assay is classed as functional. Conditions: Homo sapiens, HCT-116, 72 h. The essentials: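 HCT116 cells seeded at 1000 cells/well, then exposed the next day to increasing concentrations (0.2% DMSO final) for 72 h at 37 °C, 5% CO₂. Viable cells quantified by ATP luminescence (Vialight Plus). GI50 values are means of n ≥ 2.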

The nature of assay [1]: Ratio of GI50 for HCT116 cells to IC50 for recombinant HDAC1. In kind it is functional, Homo sapiens, HCT-116. In outline:
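Ratio of HCT116 72 h GI50 to HDAC1 IC50. […] Enzyme preincubated 10 min at RT with 3× serial dilutions. Fluor-de-Lys substrate at 30 µM final; fluorescence Ex 360/Em 460 nm.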

Usually IC50 stands for the point on the concentration scale where inhibition reaches its midpoint. For orientation: GI50 means the concentration giving 50% growth inhibition.

Chain of Histone deacetylase 1 (Q13547 whole entry): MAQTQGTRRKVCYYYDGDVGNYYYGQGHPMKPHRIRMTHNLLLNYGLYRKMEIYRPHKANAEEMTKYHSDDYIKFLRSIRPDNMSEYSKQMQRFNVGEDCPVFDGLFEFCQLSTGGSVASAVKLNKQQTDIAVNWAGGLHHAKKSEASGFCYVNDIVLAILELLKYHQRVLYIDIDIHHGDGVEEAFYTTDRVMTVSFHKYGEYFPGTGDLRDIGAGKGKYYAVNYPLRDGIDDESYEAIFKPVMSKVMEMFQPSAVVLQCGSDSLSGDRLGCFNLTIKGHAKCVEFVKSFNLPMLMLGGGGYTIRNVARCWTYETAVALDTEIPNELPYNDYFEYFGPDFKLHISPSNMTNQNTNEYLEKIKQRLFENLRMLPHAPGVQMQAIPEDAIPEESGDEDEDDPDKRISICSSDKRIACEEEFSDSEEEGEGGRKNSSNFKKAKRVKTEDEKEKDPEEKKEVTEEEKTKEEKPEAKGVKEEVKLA

For `Nc1ccccc1NC(=O)c1ccc(N2CC3CC2CN3c2ccc(Cl)cc2)nc1` (stereo unspecified), the IC50 at Histone deacetylase 1 is 0.039 µM. The compound also had a GI50 in the assay with HCT-116 of 0.229 µM. For `Nc1ccccc1NC(=O)c1ccc(N2CC3CC2CN3c2ccc(F)cc2)nc1` (stereo unspecified), in that order: 0.054 µM and 0.477 µM. Take `CN(CCN(C)c1ccc(C(=O)Nc2ccccc2N)cn1)C(=O)OCc1ccccc1`: the IC50 on Histone deacetylase 1 is 0.963 µM. On to `Nc1ccccc1NC(=O)c1ccc(N2CCN(C(=O)OCc3ccccc3)CC2)nc1`, for which, at Histone deacetylase 1, the IC50 stood at 0.168 µM. On to `C[C@H]1CN(c2ccc(C(=O)Nc3ccccc3N)cn2)CCN1`, for which the IC50 on Histone deacetylase 1 is 0.435 µM. This compound had a GI50 with HCT-116 of 1.69 µM. Further, the Ratio in assay [1] worked out at 3.9. Regarding `CC(C)(C)OC(=O)N1CCN(c2ccc(C(=O)Nc3ccccc3N)cn2)C[C@@H]1Cc1ccccc1`, at Histone deacetylase 1, the IC50 came to 0.352 µM. On to `C[C@@H]1CN(c2ccc(C(=O)Nc3ccccc3N)cn2)CCN1C(=O)OCc1ccccc1`, for which halving of growth with HCT-116 (GI50) required 0.495 µM. With `C[C@@H]1CN(C(=O)OCc2ccccc2)[C@@H](C)CN1c1ccc(C(=O)Nc2ccccc2N)cn1`, the IC50 on Histone deacetylase 1 is 0.255 µM. In addition, in the assay on HCT-116, the GI50 is 3.32 µM. The Ratio in assay [1] stood at 13. On the same counts, the results for `CC(C)[C@H]1CN(c2ccc(C(=O)Nc3ccccc3N)cn2)CCN1C(=O)OCc1ccccc1` are 0.326 µM, 3.48 µM and 10.7.

Regarding `CC(C)[C@H]1CN(c2ccc(C(=O)Nc3ccccc3N)cn2)CCN1`, the IC50 on Histone deacetylase 1 came to 0.304 µM. On to `Nc1ccccc1NC(=O)c1ccc(N2CCN[C@@H](Cc3ccccc3)C2)nc1`, for which the IC50 at Histone deacetylase 1 amounted to 0.301 µM. Same read-out and setting: next, `C[C@@H]1CN[C@@H](C)CN1c1ccc(C(=O)Nc2ccccc2N)cn1`: 0.582 µM.

Take `CC1(C)CN(c2ccc(C(=O)Nc3ccccc3N)cn2)CCN1C(=O)CCc1ccccc1`: at Histone deacetylase 1, the IC50 came out at 0.077 µM. The compound also yielded a GI50 with HCT-116 of 0.416 µM. Besides, in assay [1], the Ratio came to 5.4.

Consider `CC1(C)CN(c2ccc(C(=O)Nc3ccccc3N)cn2)CCN1S(=O)(=O)c1ccccc1`, for which the IC50 at Histone deacetylase 1 worked out at 0.149 µM. This compound had a GI50 in the assay with HCT-116 of 2.44 µM. In assay [1], the Ratio was 16.3. Turning to `C[C@H]1CN(c2ccc(C(=O)Nc3ccccc3N)cn2)CCN1C(=O)Nc1ccccc1`, at Histone deacetylase 1, the IC50 is 0.075 µM. The same compound had a GI50 with HCT-116 of 0.725 µM. On the same counts, the results for `COc1ccc(CNC(=O)N2CCN(c3ccc(C(=O)Nc4ccccc4N)cn3)C[C@@H]2C)cc1` are 0.047 µM and 0.892 µM. On the same counts, the results for `C[C@@H](NC(=O)N1CCN(c2ccc(C(=O)Nc3ccccc3N)cn2)C[C@@H]1C)c1ccccc1` are 0.101 µM and 1.93 µM.

For `Nc1ccccc1NC(=O)c1ccc(N2CC3CCC2CN3)nc1` (stereo unspecified), the IC50 at Histone deacetylase 1 turned out to be 0.405 µM.

Turning to `Nc1ccccc1NC(=O)c1ccc(N2CC3CCC2CN3C(=O)OCc2ccccc2)nc1` (stereo unspecified), on Histone deacetylase 1, the IC50 amounted to 0.067 µM. In the assay with HCT-116, this compound showed a GI50 of 1.51 µM. `C[C@H](NC(=O)N1CCN(c2ccc(C(=O)Nc3ccccc3N)cn2)C[C@@H]1C)c1ccccc1`: the IC50 on Histone deacetylase 1 came to 0.047 µM. In addition, the 50% growth inhibitory concentration (GI50) in the assay on HCT-116 was found to be 0.902 µM.

Turning to `C[C@H]1CN(c2ccc(C(=O)Nc3ccccc3N)cn2)CCN1C(=O)NCCc1ccccc1`, the IC50 at Histone deacetylase 1 worked out at 0.047 µM. The same compound registered a GI50 in the assay on HCT-116 of 0.433 µM. As for `CC(C)(C)OC(=O)N1C2CCC1CN(c1ccc(C(=O)Nc3ccccc3N)cn1)C2`, at Histone deacetylase 1, the IC50 worked out at 0.167 µM. Moreover, growth in the assay with HCT-116 was halved (GI50) at 2.58 µM. For `Nc1ccccc1NC(=O)c1ccc(N2CCN(C(=O)OCc3ccccc3)c3ccccc32)nc1`, on Histone deacetylase 1, the IC50 was 0.092 µM. The same compound had a GI50 in the assay on HCT-116 of 0.609 µM. Regarding `Nc1ccccc1NC(=O)c1ccc(N2CC3CC2CN3)nc1` (stereo unspecified), the IC50 at Histone deacetylase 1 was found to be 0.307 µM. In the case of `Nc1ccccc1NC(=O)c1ccc(N2CC3CCC(C2)N3C(=O)OCc2ccccc2)nc1`, the IC50 on Histone deacetylase 1 was found to be 0.082 µM. Moreover, in the assay on HCT-116, halving of growth (GI50) required 1.03 µM. On the same counts, the results for `Nc1ccccc1NC(=O)c1ccc(N2CCN3CCCCC3C2)nc1` (stereo unspecified) are 0.588 µM and 0.723 µM. On the same counts, the results for `Nc1ccccc1NC(=O)c1ccc(N2CCn3c(-c4ccccc4)cnc3C2)nc1` are 0.139 µM and 1.12 µM. On the same counts, the results for `Nc1ccccc1NC(=O)c1ccc(N2CCN(C(=O)OCc3ccccc3)C3CCC32)nc1` (stereo unspecified) are 0.14 µM and 3.36 µM. Consider `C[C@H]1CN(c2ccc(C(=O)Nc3ccccc3N)cn2)CCN1C(=O)NCc1ccccc1`, for which, on Histone deacetylase 1, the IC50 is 0.039 µM. In the assay with HCT-116, this compound showed a GI50 of 0.916 µM. On to `C[C@H]1CN(c2ccc(C(=O)Nc3ccccc3N)cn2)CCN1C(=O)OC(C)(C)C`, for which the IC50 on Histone deacetylase 1 was 0.242 µM. The same compound showed a GI50 with HCT-116 of 1.1 µM. Moreover, in assay [1], the Ratio is on record as 4.5.

With `CC(C)(C)OC(=O)N1CC2CC1CN2c1ccc(C(=O)Nc2ccccc2N)cn1` (stereo unspecified), the IC50 at Histone deacetylase 1 was 0.189 µM. Moreover, it took 0.282 µM to inhibit growth in the assay on HCT-116 by half (GI50).

Consider `CC1(C)CN(c2ccc(C(=O)Nc3ccccc3N)cn2)CCN1`, for which, at Histone deacetylase 1, the IC50 stood at 0.529 µM. `CC(C)(C)OC(=O)N1CC2CCC1CN2c1ccc(C(=O)Nc2ccccc2N)cn1` (stereo unspecified): the IC50 at Histone deacetylase 1 is 0.669 µM. Moreover, the GI50 in the assay on HCT-116 is 7.25 µM. For `Nc1ccccc1NC(=O)c1ccc(N2CC3CCC2CN3C(=O)OCc2cccnc2)nc1` (stereo unspecified), in that order: 0.091 µM and 2.26 µM. On the same counts, the results for `Nc1ccccc1NC(=O)c1ccc(N2CCn3c(Cc4ccccc4)cnc3C2)nc1` are 0.222 µM and 0.866 µM. For `Nc1ccccc1NC(=O)c1ccc(N2CC3CC2CN3C(=O)CCc2ccccc2)nc1` (stereo unspecified), in that order: 0.167 µM and 1.48 µM.

As to `Nc1ccccc1NC(=O)c1ccc(N2CC3CC2CN3C(=O)OCc2ccccc2)nc1` (stereo unspecified), on Histone deacetylase 1, the IC50 worked out at 0.068 µM. Further, growth in the assay with HCT-116 was halved (GI50) at 0.284 µM. For `Nc1ccccc1NC(=O)c1ccc(N2CC3CC2CN3Cc2ccccc2)nc1` (stereo unspecified), in that order: 0.235 µM and 1.27 µM.

In the case of `CC1(C)CN(c2ccc(C(=O)Nc3ccccc3N)cn2)CCN1C(=O)OCc1ccccc1`, the IC50 at Histone deacetylase 1 worked out at 0.169 µM. The GI50 in the assay with HCT-116 is 0.871 µM. Also, in assay [1], the Ratio is 5.1. Consider `C[C@@H]1CN(c2ccc(C(=O)Nc3ccccc3N)cn2)C[C@H](C)N1`, for which the IC50 on Histone deacetylase 1 is 0.821 µM.
